Data on two substances can be found in article PMC4116148 (Biochemistry, 2014).

The target in this data set is T1, EHD1-EH (Homo sapiens, UniProt Q9H4M9).
T1 sequence (Q9H4M9 444-532 limits assumed): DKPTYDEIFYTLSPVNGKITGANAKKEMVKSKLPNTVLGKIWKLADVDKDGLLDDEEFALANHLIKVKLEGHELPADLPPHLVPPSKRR
Put plainly: Fluorescence polarization. The class given is binding. A digest of the protocol: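 Fluorescein-labelled peptide probes mixed with the EHD1 EH domain; binding read by fluorescence polarization. Buffer: 25 mM MOPS (pH 6.8), 1 mM CaCl2, 15 mM NaCl, 1.5% DMSO, 0.1% Tween 20.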
(Fluorescence polarisation rises when a labelled molecule tumbles more slowly, as on binding a larger partner.)

fluorescein = fluorescein: fluorescein label on the Lys side chain

Turning to “-YAPAEEGK(Flu)- (cyclo(YAPAEEGK(fluorescein))) [cAPA^Flu]”, the “binding to EHD1-EH” value (up to 67 μM EHD1-EH, 15 mM NaCl) was “No binding was observed”. “-YNPFEAGK(Flu)- (cyclo(YNPFEAGK(fluorescein))) [cNPF5^Flu]”: the loss of affinity (FP direct binding, reduced charge analogue relative to cNPF1^Flu) came to 3 fold.
